Experimental data taken from article PMC5644278 (Alzheimer's & Dementia : Translational Research & Clinical …, 2016).

What was measured:
Type in all cases: in vivo, human
healthy male subjects [1] = experiment: Treatment emergent adverse events, single dose study
healthy male subjects [2] = experiment: Adaptive tracking
Method in brief: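 Healthy males got one intranasal spray dose in a double-dummy design with oral capsules: 11 mg for young subjects, 22 or 33 mg for elderly subjects, 6 per dose, with age-matched nasal placebo. NeuroCart tests were run twice before dosing, then at 1, 2, 3, 4, 5, 6, 8 and 10 h after, in a quiet room, one subject per session. Analysis was mixed-model ANOVA: treatment, time and treatment×time fixed, subject random, baseline as covariate.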

healthy male subjects [3] = experiment: Visual verbal learning test
healthy male subjects [4] = experiment: Face encoding and recognition task, single dose
Method in brief: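 Single intranasal dose in a double-dummy design (11 mg young males; 22 or 33 mg elderly males; 6 per dose) or nasal placebo. The face encoding and recognition task was done before dosing and 1 h 45 min after the nasal dose, in a quiet room, one subject per session. Each active group was compared with age-matched placebo by mixed-model ANOVA.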

healthy male subjects [5] = experiment: Pharmaco-electroencephalography, single dose
healthy male subjects [6] = experiment: Eye movements
healthy male subjects [7] = experiment: VAS nausea, single dose; details: healthy elderly males
healthy male subjects [8] = experiment: Nasal examination; details: Gln-1062 44-mg group
Method in brief: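 Nasal examination at screening, during the study period after one intranasal dose (44 mg; healthy elderly males, 6 active per cohort, double-dummy with oral capsules), and at follow-up about 1 week after dosing.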

[9] = Gln-1062 5.5 mg vs Placebo, healthy young males
[10] = Gln-1062 11 mg vs Placebo, healthy young males
[11] = Gln-1062 22 mg vs Placebo, healthy elderly males
[12] = Gln-1062 33 mg vs Placebo, healthy elderly males
[13] = Gln-1062 44 mg vs Placebo, healthy elderly males

Structure (SMILES): COc1ccc2c3c1O[C@H]1C[C@@H](OC(=O)c4ccccc4)C=C[C@@]31CCN(C)C2 [Gln-1062]
- Vomiting, incidence (healthy male subjects [1]; Gln-1062 44 mg, healthy elderly subjects): 33.3%
- Nausea, incidence (healthy male subjects [1]; Gln-1062 at the highest dose levels (n = 3)): 50%
- single dose levels safe and well tolerated (healthy male subjects [1]; intranasal single dose): up to 33 mg
- Adaptive tracking (healthy male subjects [2]; [9]): 1.96 (−0.88 to 4.80) P = .1581%
- Adaptive tracking (healthy male subjects [2]; [10]): 3.47 (0.52 to 6.42) P = .0247%
- Adaptive tracking (healthy male subjects [2]; [11]): 0.64 (−1.06 to 2.35) P = .4474%
- Adaptive tracking (healthy male subjects [2]; [12]): 1.79 (0.07 to 3.52) P = .0424%
- Adaptive tracking (healthy male subjects [2]; [13]): 0.74 (−0.99 to 2.48) P = .3887%
- VVLT: delayed word recall (correct) (healthy male subjects [3]; [9]): 3.42 (−2.62 to 9.45) P = .2431
- VVLT: immediate word recall trial 1 (Word recall correct 1) (healthy male subjects [3]; [9]): 3.42 (−0.73 to 7.56) P = .0984
- VVLT: immediate word recall trial 2 (Word recall correct 2) (healthy male subjects [3]; [9]): 3.17 (−1.93 to 8.26) P = .2025
- VVLT: immediate word recall trial 3 (Word recall correct 3) (healthy male subjects [3]; [9]): 5.00 (−0.58 to 10.58) P = .0749
- VVLT: word recognition (Delayed word recognition correct) (healthy male subjects [3]; [9]): −0.15 (−8.05 to 7.75) P = .9674
- VVLT: delayed word recall (correct) (healthy male subjects [3]; [10]): 3.25 (−2.79 to 9.29) P = .2657
- VVLT: immediate word recall trial 1 (Word recall correct 1) (healthy male subjects [3]; [10]): 3.92 (−0.23 to 8.06) P = .0621
- VVLT: immediate word recall trial 2 (Word recall correct 2) (healthy male subjects [3]; [10]): 1.83 (−3.26 to 6.93) P = .4510
- VVLT: immediate word recall trial 3 (Word recall correct 3) (healthy male subjects [3]; [10]): 3.00 (−2.58 to 8.58) P = .2662
- VVLT: word recognition (Delayed word recognition correct) (healthy male subjects [3]; [10]): 1.45 (−6.45 to 9.35) P = .6939
- VVLT: delayed word recall (correct) (healthy male subjects [3]; [11]): −0.33 (−3.58 to 2.91) P = .8354
- VVLT: immediate word recall trial 1 (Word recall correct 1) (healthy male subjects [3]; [11]): 2.67 (0.17 to 5.16) P = .0367
- VVLT: immediate word recall trial 2 (Word recall correct 2) (healthy male subjects [3]; [11]): 3.50 (0.33 to 6.67) P = .0315
- VVLT: immediate word recall trial 3 (Word recall correct 3) (healthy male subjects [3]; [11]): 0.67 (−3.23 to 4.56) P = .7302
- VVLT: word recognition (Delayed word recognition correct) (healthy male subjects [3]; [11]): 0.87 (−4.09 to 5.82) P = .7231
- VVLT: delayed word recall (correct) (healthy male subjects [3]; [12]): −0.00 (−3.63 to 3.63) P = 1.0000
- VVLT: immediate word recall trial 1 (Word recall correct 1) (healthy male subjects [3]; [12]): 1.97 (−0.65 to 4.58) P = .1355
- VVLT: immediate word recall trial 2 (Word recall correct 2) (healthy male subjects [3]; [12]): 1.77 (−1.56 to 5.09) P = .2880
- VVLT: immediate word recall trial 3 (Word recall correct 3) (healthy male subjects [3]; [12]): 0.60 (−3.49 to 4.69) P = .7672
- VVLT: word recognition (Delayed word recognition correct) (healthy male subjects [3]; [12]): −0.67 (−6.45 to 5.12) P = .8153
- VVLT: delayed word recall (correct) (healthy male subjects [3]; [13]): −1.00 (−4.63 to 2.63) P = .5780
- VVLT: immediate word recall trial 1 (Word recall correct 1) (healthy male subjects [3]; [13]): 2.57 (−0.05 to 5.18) P = .0541
- VVLT: immediate word recall trial 2 (Word recall correct 2) (healthy male subjects [3]; [13]): 1.77 (−1.56 to 5.09) P = .2880
- VVLT: immediate word recall trial 3 (Word recall correct 3) (healthy male subjects [3]; [13]): 1.00 (−3.09 to 5.09) P = .6222
- VVLT: word recognition (Delayed word recognition correct) (healthy male subjects [3]; [13]): 2.17 (−3.11 to 7.45) P = .4083
- Face: number correct (healthy male subjects [4]; [9]): −0.77 (−4.17 to 2.64) P = .6332
- Face: number correct (healthy male subjects [4]; [10]): 4.54 (1.22 to 7.87) P = .0116
- Face: number correct (healthy male subjects [4]; [11]): −2.58 (−7.22 to 2.06) P = .2642
- Face: number correct (healthy male subjects [4]; [12]): −0.54 (.5.15 to 4.08) P = .8135
- Face: number correct (healthy male subjects [4]; [13]): −1.63 (−6.30 to 3.05) P = .4822
- EEG Alpha Fz-Cz (uV) (healthy male subjects [5]; [9]): −13.2% (−30.5% to 8.5%) P = .1914
- EEG Alpha Pz-Oz (uV) (healthy male subjects [5]; [9]): −8.9% (−23.8% to 8.9%) P = .2782
- EEG Alpha Fz-Cz (uV) (healthy male subjects [5]; [10]): −0.8% (−19.5% to 22.1%) P = .9310
- EEG Alpha Pz-Oz (uV) (healthy male subjects [5]; [10]): −13.1% (−27.2% to 3.7%) P = .1086
- EEG Alpha Fz-Cz (uV) (healthy male subjects [5]; [11]): 7.8% (−7.0% to 25.1%) P = .3088
- EEG Alpha Pz-Oz (uV) (healthy male subjects [5]; [11]): 13.8% (−5.4% to 36.9%) P = .1633
- EEG Alpha Fz-Cz (uV) (healthy male subjects [5]; [12]): 21.5% (4.8% to 40.8%) P = .0116
- EEG Alpha Pz-Oz (uV) (healthy male subjects [5]; [12]): 19.7% (−0.2% to 43.6%) P = .0530
- EEG Alpha Fz-Cz (uV) (healthy male subjects [5]; [13]): −10.1% (−24.2% to 6.6%) P = .2121
- EEG Alpha Pz-Oz (uV) (healthy male subjects [5]; [13]): 2.1% (−16.3% to 24.5%) P = .8306
- Saccadic Inaccuracy (healthy male subjects [6]; [9]): −1.56 (−2.77 to −0.35) P = .0157%
- Saccadic Peak Velocity (healthy male subjects [6]; [9]): 9.90 (−17.50 to 37.30) P = .4465 deg/sec
- Saccadic Inaccuracy (healthy male subjects [6]; [10]): −1.78 (−3.03 to −0.54) P = .0088%
- Saccadic Peak Velocity (healthy male subjects [6]; [10]): 8.32 (−18.32 to 34.95) P = .5097 deg/sec
- Saccadic Inaccuracy (healthy male subjects [6]; [11]): 0.24 (−1.01 to 1.48) P = .7005%
- Saccadic Peak Velocity (healthy male subjects [6]; [11]): 26.92 (4.11 to 49.73) P = .0223 deg/sec
- Saccadic Inaccuracy (healthy male subjects [6]; [12]): 0.08 (−1.14 to 1.30) P = .8970%
- Saccadic Peak Velocity (healthy male subjects [6]; [12]): 0.92 (−21.84 to 23.68) P = .9349 deg/sec
- Saccadic Inaccuracy (healthy male subjects [6]; [13]): −0.22 (−1.57 to 1.12) P = .7363%
- Saccadic Peak Velocity (healthy male subjects [6]; [13]): 19.19 (−5.54 to 43.92) P = .1242 deg/sec
- peak of nausea (VAS nausea), time after administration (healthy male subjects [7]): 4 h
- subjects with dry white plaques in the nostrils (healthy male subjects [8]): three
